The source made the active and inactive calls. The rule behind the calls is not given here.

The nature of assay [1]: Antiproliferative activity against human KB cells after 24 to 72 hrs by MTS assay. Type of assay: functional, cell-based. In a few lines:
(§1)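 Cells plated, then dosed 24 h later with compounds in DMSO (1% final; controls DMSO alone), exposed 24 or 72 h. Proliferation inhibition measured as previously reported (MTS/NADH reagent). IC50 from duplicate experiments over 0.5 nM–100 µM. KB grown in D-MEM with 10% fetal calf serum, penicillin, streptomycin, fungizone, 5% CO2; other lines in complete RPMI. EPC are quiescent Cyprinus carpio endothelial progenitor cells.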
Background: Formazan colour is commonly taken as a measure of viable cells.

A short description of assay [2]: Antiproliferative activity against human HL60 cells after 24 to 72 hrs by MTS assay. Type of assay: functional, cell-based. The following applies: HL-60. The method, boiled down: as §1
For assay [3], the system named is KB. Kind of assay: Selectivity index, ratio of IC50 for Cyprinus carpio EPC to IC50 for human KB cells.
The test system of assay [4] is HL-60. Briefly: Selectivity index, ratio of IC50 for Cyprinus carpio EPC to IC50 for human HL60 cells.
Assay [5] can be described thus: Antiproliferative activity against Cyprinus carpio EPC after 24 to 72 hrs by MTS assay.
The subject of assay [6] is HCT-116. Kind of assay: Induction of necrosis in human HCT116 cells assessed as increase in LDH release at 7 uM after 24 to 48 hrs by fluorescence assay. Type of assay: functional, cell-based.
In assay [7] the test system is MRC5. Briefly: Induction of necrosis in human MRC5 SV2 cells assessed as increase in LDH release at 7 uM after 24 to 48 hrs by fluorescence assay. Type of assay: functional, cell-based.
Assay [8] in a line: Antiproliferative activity against human MCF7 cells after 24 to 72 hrs by MTS assay. Type of assay: functional, cell-based.
Assay [9] is described as follows: Antiproliferative activity against human HCT116 cells after 24 to 72 hrs by MTS assay. Type of assay: functional, cell-based. As to conditions: HCT-116.
Assay [10] is described as follows: Antiproliferative activity against human PC3 cells after 24 to 72 hrs by MTS assay. Type of assay: functional, cell-based. As to conditions: PC-3.
Assay [11] is described as follows: Antiproliferative activity against human SKOV3 cells after 24 to 72 hrs by MTS assay. Type of assay: functional, cell-based. The following applies: SK-OV-3.
Assay [12] is described as follows: Antiproliferative activity against human OVCAR8 cells after 24 to 72 hrs by MTS assay. Type of assay: functional, cell-based. The following applies: OVCAR-8.
Assay [13] is described as follows: Cytotoxicity against human HL60 cells assessed as reduction in cell viability after 24 hrs by MTS assay. The following applies: HL-60, 24 h. It counts as functional, cell-based.
Assay [14] concerns HL-60. Kind of assay: Induction of necrosis in human HL60 cells assessed as increase in LDH release at 7 uM after 48 hrs by fluorescence assay. Type of assay: functional, cell-based.
Assay [15] deals with KB. Briefly: Induction of necrosis in human KB cells assessed as increase in LDH release at 7 uM after 24 to 48 hrs by fluorescence assay. It counts as functional, cell-based. (LDH leaks from cells whose membrane has failed.)
The test system of assay [16] is HL-60. Briefly: Antiproliferative activity against human HL60 cells at 7 uM after 24 hrs by viacount-reagent based FACS analysis. On the technique in general: In flow cytometry, cells or beads pass a laser one at a time.
For assay [17], the system named is HL60 (Homo sapiens). Briefly: Effect on 24 hrs pretreated human HL60 cells assessed as reduction in endogenous GSH content at 7 uM measured for 60 mins by fluorescence assay. As to conditions: HL-60.
A short description of assay [18]: Cell cycle arrest in human HL60 cells assessed as accumulation at G0/G1 phase at 2.5 uM after 24 hrs by propidium iodide-staining based FACS analysis (reference value: 43.5 %). It counts as functional. The following applies: HL-60. The method, boiled down:
(§2)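 HL60 cells, 25,000 per well, exposed 24 and 48 h to 2.5 µM compounds; controls DMSO (1% final). Propidium iodide staining, flow cytometry; fractions in sub-G1, G0/G1, S and G2/M quantified.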

The nature of assay [19]: Cell cycle arrest in human HL60 cells assessed as accumulation at S phase at 2.5 uM after 24 hrs by propidium iodide-staining based FACS analysis (reference value: 48.9 %). Type of assay: functional. The following applies: HL-60. In a few lines: as §2
The nature of assay [20]: Cell cycle arrest in human HL60 cells assessed as accumulation at G2/M phase at 2.5 uM after 24 hrs by propidium iodide-staining based FACS analysis (reference value: 5.1 %). It counts as functional. The following applies: HL-60. In a few lines: as §2
Assay [21] can be described thus: Cell cycle arrest in human HL60 cells assessed as accumulation at sub G1 phase at 2.5 uM after 24 hrs by propidium iodide-staining based FACS analysis (reference value: 2.6 %). Type of assay: functional. The following applies: HL-60. In a few lines: as §2
A short description of assay [22]: Cell cycle arrest in human HL60 cells assessed as accumulation at G0/G1 phase at 2.5 uM after 48 hrs by propidium iodide-staining based FACS analysis (reference value: 43.8 %). It counts as functional. As to conditions: HL-60. The method, boiled down: as §2
Assay [23] in a line: Cell cycle arrest in human HL60 cells assessed as accumulation at S phase at 2.5 uM after 48 hrs by propidium iodide-staining based FACS analysis (reference value: 52.6 %). Type of assay: functional. As to conditions: HL-60. In a few lines:
as §2

Assay [24] in a line: Cell cycle arrest in human HL60 cells assessed as accumulation at G2/M phase at 2.5 uM after 48 hrs by propidium iodide-staining based FACS analysis (reference value: 2.2 %). Type of assay: functional. The following applies: HL-60. The method, boiled down: as §2
Assay [25] in a line: Cell cycle arrest in human HL60 cells assessed as accumulation at sub G1 phase at 2.5 uM after 48 hrs by propidium iodide-staining based FACS analysis (reference value: 1.4 %). Type of assay: functional. As to conditions: HL-60. The method, boiled down:
as §2

Turning to `C=C(CC)C(=O)c1ccc(OCC(=O)NCCc2ccc(OP(=O)(OCC)OCC)c(OC)c2)c(Cl)c1Cl`, the half-maximal inhibitory concentration (IC50) (as a rule, the concentration that gives 50% inhibition) in assay [1] was 700 nM; in assay [2], 800 nM; in assay [5] it was 2300 nM. Besides, the “Ratio IC50” value in assay [3] was determined as 3.2; in assay [4], 2.8.
Regarding `C=C(CC)C(=O)c1ccc(OCC(=O)N2CCN(c3ccc(OC)cc3)CC2)c(Cl)c1Cl`, the IC50 in [1] came out at 400 nM; in assay [2], 800 nM; in [5], 3600 nM. Moreover, the outcome in assay [6] and in [7] was Active. Moreover, the “Ratio IC50” value in [3] was found to be 9; in assay [4] it was 4.5.
Regarding `C=C(CC)C(=O)c1ccc(OCC(=O)NCCc2ccc(OP3(=O)OCCC(c4cccc(Cl)c4)O3)cc2)c(Cl)c1Cl` (configuration not stated), the values for the IC50 in [1], in assay [2] and in assay [5] were 700 nM, 900 nM and 2200 nM, respectively. Further, the “Ratio IC50” value turned out to be 3.1 in assay [3] and 2.4 in assay [4].
As for `CCC(C)C(=O)c1ccc(OCC(=O)N2CCN(c3ccc(O)cc3)CC2)c(Cl)c1Cl` (configuration not stated), the result in assay [6] and in [7] was Active.
Consider `C=C(CC)C(=O)c1ccc(OCC(=O)NCCc2ccc(OP(=O)(OC)OC)cc2)c(Cl)c1Cl`, for which the concentration for half-maximal inhibition (IC50) in assay [1] amounted to 400 nM; in assay [2], 1200 nM; in assay [8] it was 900 nM; in assay [9] it was 1500 nM; in [10] it was 800 nM; in [11], 2800 nM. The concentration for half-maximal inhibition (IC50) in assay [12] amounted to 1500 nM; in [5], 700 nM. Also, the “Ratio IC50” value is 1.75 in assay [3] and 0.58 in assay [4].
`C=C(CC)C(=O)c1ccc(OCC(=O)N2CCN(c3ccc(OP4(=O)OCCC(c5cccc(Cl)c5)O4)cc3)CC2)c(Cl)c1Cl` (configuration not stated): the IC50 in assay [1] was found to be 400 nM; in assay [2] it was 900 nM; in assay [5], 7800 nM. The “Ratio IC50” value in [3] amounted to 21; in [4] it was 8.7.
With `C=C(CC)C(=O)c1ccc(OCC(=O)NCCc2ccc(OP(=O)(OCC)OCC)cc2)c(Cl)c1Cl`, the IC50 is 800 nM in assay [1], 1100 nM in [2] and 3200 nM in [5]. Besides, the “Ratio IC50” value in assay [3] came to 4; in assay [4] it was 2.9.
With `C=C(CC)C(=O)c1ccc(OCC(=O)NCCc2ccc(OP3(=O)OCCCO3)cc2)c(Cl)c1Cl`, the IC50 in assay [1] was 500 nM; in assay [2] it was 1200 nM; in [5] it was 3400 nM. Moreover, the “Ratio IC50” value came to 6.8 in [3] and 2.8 in assay [4].
Regarding `C=C(CC)C(=O)c1ccc(OCC(=O)NCCc2ccc(OC)c(OC)c2)c(Cl)c1Cl`, the half-maximal inhibitory concentration (IC50) was determined as 500 nM in [1], 800 nM in assay [2], 1400 nM in assay [13] and 3400 nM in assay [5]. Further, the result in assay [14], in assay [15], in assay [6], in assay [7] and in [16] was Active. Besides, the “Ratio IC50” value in assay [3] was found to be 6.8; in assay [4], 4.2. In assay [17], the GSH reduction activity result was “Active”.
On to `C=C(CC)C(O)c1ccc(OCC(=O)NCCc2ccc(O)cc2)c(Cl)c1Cl` (configuration not stated), for which the result in assay [6] and in assay [7] was Active. Further, the Activity in assay [18] worked out at 42.3%; in [19] it was 50.5%; in assay [20], 5.2%; in assay [21], 2%; in assay [22] it was 51.9%; in assay [23] it was 41.5%. Further, the results for the Activity in assay [24] and in [25] were 0.6% and 6.1%, respectively.
Consider `C=C(CC)C(=O)c1ccc(OCC(=O)N2CCN(c3ccc(OP4(=O)OCCCO4)cc3)CC2)c(Cl)c1Cl`, for which the concentration for half-maximal inhibition (IC50) in [1] worked out at 200 nM; in assay [2], 350 nM; in assay [8] it was 900 nM; in assay [9] it was 1000 nM; in [10] it was 500 nM; in [11], 3500 nM. Also, the IC50 came out at 1900 nM in [12] and 1250 nM in assay [5]. Also, the Activity in assay [18] is 40.7%; in [19], 47.1%; in [20] it was 9.6%; in [21] it was 2.6%; in [22] it was 41.7%; in assay [23], 30.7%. Besides, the figures for the Activity in assay [24] and in assay [25] were 0% and 27.6%, respectively. The results for the “Ratio IC50” value in [3] and in [4] were 6.25 and 3.6, respectively.
Turning to `CCC(C)C(=O)c1ccc(OCC(=O)NCCc2ccc(O)cc2)c(Cl)c1Cl` (configuration not stated), the outcome in [6] and in [7] was Active. Moreover, the Activity in [18] was determined as 42.1%; in assay [19] it was 46.7%; in assay [20] it was 7.9%; in assay [21], 3.3%; in assay [22], 51.7%; in assay [23], 41.9%. The Activity in [24] was 2.2%; in [25], 4.2%.
Turning to `C=C(CC)C(=O)c1ccc(OCC(=O)N2CCN(c3ccc(OP(=O)(OC)OC)cc3)CC2)c(Cl)c1Cl`, the 50% inhibitory concentration (IC50) in assay [1] was determined as 170 nM; in assay [2], 800 nM; in assay [8] it was 500 nM; in assay [9] it was 800 nM; in [10] it was 1100 nM; in [11] it was 2200 nM. Further, the half-maximal inhibitory concentration (IC50) is 1400 nM in assay [12] and 2900 nM in [5]. The “Ratio IC50” value in assay [3] worked out at 17; in assay [4] it was 3.6.
For `C=C(CC)C(=O)c1ccc(OCC(=O)NCCc2ccc(O)c(OC)c2)c(Cl)c1Cl`, the IC50 in [1] was 800 nM; in assay [2], 1600 nM; in [13], 2600 nM; in [5], 4500 nM. The result in [15], in [6], in assay [7] and in [16] was Active. Besides, the “Ratio IC50” value in assay [3] came out at 5.6; in [4], 2.8. Moreover, in [17], the GSH reduction activity result is “Active”.
As to `CCC(C)C(=O)c1ccc(OCC(=O)N2CCN(c3ccc(OC)cc3)CC2)c(Cl)c1Cl` (configuration not stated), the result in assay [6] and in assay [7] was Active.
On to `C=C(CC)C(=O)c1ccc(OCC(=O)N2CCN(c3ccc(O)cc3)CC2)c(Cl)c1Cl`, for which the IC50 in assay [1] worked out at 400 nM; in assay [2] it was 800 nM; in assay [8] it was 800 nM; in assay [9], 2000 nM; in assay [10], 3900 nM; in assay [11] it was 2300 nM. Further, the figures for the IC50 in assay [12] and in [5] were 800 nM and 3200 nM, respectively. Moreover, the result in assay [6] and in [7] was Active. Moreover, the Activity was 41.7% in assay [18]; 49.3% in assay [19]; 6.1% in assay [20]; 2.9% in [21]; 49.3% in assay [22]; 33.8% in assay [23]. For the same molecule, the Activity in assay [24] was 0.4%; in [25] it was 16.5%. Also, the “Ratio IC50” value in assay [3] stood at 8; in assay [4], 4.
In the case of `C=C(CC)C(=O)c1ccc(OCC(=O)N2CCN(c3ccc(OP(=O)(OCC)OCC)cc3)CC2)c(Cl)c1Cl`, the results for the IC50 in assay [1], in assay [2] and in assay [5] were 300 nM, 500 nM and 2800 nM, respectively. In addition, the “Ratio IC50” value came to 9.3 in assay [3] and 5.6 in assay [4].
